Measured values published in ChEMBL document CHEMBL1124865, “Synthesis and biological evaluation of a series of parenteral 3'-quaternary ammonium cephalosporins” (J Med Chem, 1990).
Converted amounts (≈) assume the structure as drawn.

How the values were obtained:
Klebsiella pneumoniae [1] = experiment: Antibacterial activity against Klebsiella pneumoniae X26; type: functional; settings: Klebsiella pneumoniae; read-out: MIC
Staphylococcus aureus [2] = experiment: Antibacterial activity against penicillin G resistance Staphylococcus aureus; type: functional; settings: Staphylococcus aureus; read-out: MIC
Escherichia coli [3] = experiment: In vivo efficacy against Escherichia coli infections in mice; type: functional; settings: Escherichia coli; read-out: MIC
Streptococcus pyogenes = experiment: Antibacterial activity against Streptococcus pyogenes; type: functional; settings: Streptococcus pyogenes; read-out: MIC
Pseudomonas aeruginosa [4] = experiment: Antibacterial activity against Pseudomonas aeruginosa PS18; type: functional; settings: Pseudomonas aeruginosa; read-out: MIC
Staphylococcus aureus [5] = experiment: Antibacterial activity against penicillin G susceptible Staphylococcus aureus; type: functional; settings: Staphylococcus aureus; read-out: MIC
Pseudomonas aeruginosa [6] = experiment: In vivo efficacy against Pseudomonas aeruginosa infected mice treated at 1 hr and 5 hr post infection; type: functional; settings: Pseudomonas aeruginosa; read-out: ED50
Enterobacter cloacae [7] = experiment: In vitro relative hydrolysis rate against Enterobacter Ia; type: functional
Summary of the method: (§1)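 Spectrophotometric hydrolysis at 265 nm, substrate exposed to partially purified cell-free β-lactamase preparations; rate expressed as percentage of the cephaloridine rate.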

Klebsiella pneumoniae [8] = experiment: microbe, parasite or virus in culture; type: functional; settings: Klebsiella pneumoniae; read-out: MIC
Staphylococcus aureus [9] = experiment: In vivo efficacy against Staphylococcus aureus infected mice treated at 1 hr and 5 hr post infection; type: functional; settings: Staphylococcus aureus; read-out: ED50
Enterobacter cloacae [10] = experiment: Antibacterial activity against Enterobacter cloacae 265A; type: functional; settings: Enterobacter cloacae; read-out: MIC
Staphylococcus aureus [11] = experiment: In vivo efficacy against Staphylococcus aureus infections in mice; type: functional; settings: Staphylococcus aureus; read-out: MIC
Pseudomonas aeruginosa [12] = experiment: Antibacterial activity against Pseudomonas aeruginosa X528; type: functional; settings: Pseudomonas aeruginosa; read-out: MIC
Pseudomonas aeruginosa [13] = experiment: In vitro relative hydrolysis rate against Pseudomonas Id; type: functional; summary of the method: as §1
Klebsiella pneumoniae [14] = experiment: In vitro relative hydrolysis rate against Klebsiella IV; type: functional; summary of the method: as §1
Staphylococcus aureus [15] = experiment: In vitro relative hydrolysis rate against Staphylococcus aureus; type: functional; summary of the method: as §1
Serratia marcescens = experiment: Antibacterial activity against Serratia marcescens SE3; type: functional; settings: Serratia marcescens; read-out: MIC
Escherichia coli [16] = experiment: In vivo efficacy against Escherichia coli infected mice treated at 1 hr and 5 hr post infection; type: functional; settings: Escherichia coli; read-out: ED50
Escherichia coli [17] = experiment: Antibacterial activity against Escherichia coli TEM; type: functional; settings: Escherichia coli; read-out: MIC
Escherichia coli [18] = experiment: Antibacterial activity against Escherichia coli EC14; type: functional; settings: Escherichia coli; read-out: MIC
Pseudomonas aeruginosa [19] = experiment: In vivo efficacy against Pseudomonas aeruginosa infections in mice; type: functional; settings: Pseudomonas aeruginosa; read-out: MIC
Enterococcus faecium = experiment: Antibacterial activity against Enterococcus faecium; type: functional; settings: Enterococcus faecium; read-out: MIC
Streptococcus pneumoniae = experiment: Antibacterial activity against Streptococcus pneumoniae; type: functional; settings: Streptococcus pneumoniae; read-out: MIC
Enterobacter cloacae [20] = experiment: Antibacterial activity against Enterobacter cloacae EB5; type: functional; settings: Enterobacter cloacae; read-out: MIC
Escherichia coli [21] = experiment: In vitro relative hydrolysis rate against Escherichia coli IIIa; type: functional; summary of the method: as §1
[22] = Terminal half life in dogs at the dose of 60 mg/kg.; type: ADME, organism-based, Canis lupus familiaris; parameters: dose 60 mg/kg; settings: dog, in vivo
Summary of the method: (§2)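 Overnight-fasted female mongrel dogs with a Foley bladder catheter; bolus into the cephalic vein. Plasma and urine collected before dosing and over 24 h after. Antibacterial activity measured by microbiological assay.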

Canis familiaris = experiment: Percent of dose in dogs urine at the dose of 60 mg/kg.; type: functional, Canis lupus familiaris; summary of the method: as §2
Cavia porcellus = species: Cavia porcellus; experiment: In vitro relative anticholinergic potential in isolated guinea pig trachea; type: functional
Summary of the method: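 Guinea pig trachea in Krebs' solution at 37.5 °C, 95% O2/5% CO2, pH 7.4, 2 g resting tension. Cumulative carbachol log dose-response curve (3-fold steps) run before and 30 min after adding antagonist at 1 mM. […] Tukey test on log2 dose ratios.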

## CO/N=C(\C(=O)N[C@@H]1C(=O)N2C(C(=O)[O-])=C(C[n+]3cccc4sccc43)CS[C@H]12)c1csc(N)n1
Klebsiella pneumoniae [1]
  MIC: 0.03 µg/mL (≈ 0.0565 µM)
Staphylococcus aureus [2]
  MIC: 4 µg/mL (≈ 7.54 µM)
Escherichia coli [3]
  MIC: 0.03 µg/mL (≈ 0.0565 µM)
Streptococcus pyogenes
  MIC: 0.015 µg/mL (≈ 0.0283 µM)
Pseudomonas aeruginosa [4]
  MIC: 4 µg/mL (≈ 7.54 µM)
Staphylococcus aureus [5]
  MIC: 0.5 µg/mL (≈ 0.942 µM)
Pseudomonas aeruginosa [6]
  ED50: 9.3 mg/kg
Enterobacter cloacae [7]
  Hydrolysis rate: 0.2
Klebsiella pneumoniae [8]
  MIC: 1 µg/mL (≈ 1.88 µM)
Staphylococcus aureus [9]
  ED50: 0.6 mg/kg
Enterobacter cloacae [10]
  MIC: 4 µg/mL (≈ 7.54 µM)
Staphylococcus aureus [11]
  MIC: 1 µg/mL (≈ 1.88 µM)
Pseudomonas aeruginosa [12]
  MIC: 2 µg/mL (≈ 3.77 µM)
Pseudomonas aeruginosa [13]
  Hydrolysis rate: 0.2
Klebsiella pneumoniae [14]
  Hydrolysis rate: 0.7
Staphylococcus aureus [15]
  Hydrolysis rate: 6.2
Serratia marcescens
  MIC: 0.125 µg/mL (≈ 0.236 µM)
Escherichia coli [16]
  ED50: 0.04 mg/kg
Escherichia coli [17]
  MIC: 0.06 µg/mL (≈ 0.113 µM)
Escherichia coli [18]
  MIC: 0.06 µg/mL (≈ 0.113 µM)
Pseudomonas aeruginosa [19]
  MIC: 2 µg/mL (≈ 3.77 µM)
Enterococcus faecium
  MIC: 128 µg/mL (≈ 241 µM)
Streptococcus pneumoniae
  MIC: 0.03 µg/mL (≈ 0.0565 µM)
Enterobacter cloacae [20]
  MIC: 0.25 µg/mL (≈ 0.471 µM)
Escherichia coli [21]
  Hydrolysis rate: 0.2

## CO/N=C(\C(=O)N[C@@H]1C(=O)N2C(C(=O)[O-])=C(C[n+]3cccc4ccccc43)CS[C@H]12)c1csc(N)n1
Klebsiella pneumoniae [1]
  MIC: 0.015 µg/mL (≈ 0.0286 µM)
Staphylococcus aureus [2]
  MIC: 1 µg/mL (≈ 1.91 µM)
Escherichia coli [3]
  MIC: 0.03 µg/mL (≈ 0.0572 µM)
Streptococcus pyogenes
  MIC: 0.015 µg/mL (≈ 0.0286 µM)
Pseudomonas aeruginosa [4]
  MIC: 4 µg/mL (≈ 7.63 µM)
Staphylococcus aureus [5]
  MIC: 0.5 µg/mL (≈ 0.953 µM)
Pseudomonas aeruginosa [6]
  ED50: 9.5 mg/kg
Enterobacter cloacae [7]
  Hydrolysis rate: 0.1
Klebsiella pneumoniae [8]
  MIC: 2 µg/mL (≈ 3.81 µM)
Staphylococcus aureus [9]
  ED50: 0.4 mg/kg
Enterobacter cloacae [10]
  MIC: 4 µg/mL (≈ 7.63 µM)
Staphylococcus aureus [11]
  MIC: 0.5 µg/mL (≈ 0.953 µM)
Pseudomonas aeruginosa [12]
  MIC: 2 µg/mL (≈ 3.81 µM)
Pseudomonas aeruginosa [13]
  Hydrolysis rate: 0.1
Klebsiella pneumoniae [14]
  Hydrolysis rate: 0.8
Staphylococcus aureus [15]
  Hydrolysis rate: 8.4
Serratia marcescens
  MIC: 0.125 µg/mL (≈ 0.238 µM)
Escherichia coli [16]
  ED50: 0.04 mg/kg
Escherichia coli [17]
  MIC: 0.015 µg/mL (≈ 0.0286 µM)
Escherichia coli [18]
  MIC: 0.03 µg/mL (≈ 0.0572 µM)
Pseudomonas aeruginosa [19]
  MIC: 8 µg/mL (≈ 15.3 µM)
Enterococcus faecium
  MIC: 128 µg/mL (≈ 244 µM)
Streptococcus pneumoniae
  MIC: 0.015 µg/mL (≈ 0.0286 µM)
Enterobacter cloacae [20]
  MIC: 0.125 µg/mL (≈ 0.238 µM)
Escherichia coli [21]
  Hydrolysis rate: 0.2

## CO/N=C(\C(=O)N[C@@H]1C(=O)N2C(C(=O)[O-])=C(C[n+]3cccc4occc43)CS[C@H]12)c1csc(N)n1
Klebsiella pneumoniae [1]
  MIC: 0.06 µg/mL (≈ 0.117 µM)
Staphylococcus aureus [2]
  MIC: 4 µg/mL (≈ 7.77 µM)
Streptococcus pyogenes
  MIC: 0.06 µg/mL (≈ 0.117 µM)
Pseudomonas aeruginosa [4]
  MIC: 8 µg/mL (≈ 15.5 µM)
Staphylococcus aureus [5]
  MIC: 0.5 µg/mL (≈ 0.972 µM)
Klebsiella pneumoniae [8]
  MIC: 8 µg/mL (≈ 15.5 µM)
[22]
  half-life: 1.67 h
Enterobacter cloacae [10]
  MIC: 4 µg/mL (≈ 7.77 µM)
Pseudomonas aeruginosa [12]
  MIC: 4 µg/mL (≈ 7.77 µM)
Canis familiaris
  Percent of dose recovered in urine: 78%
Serratia marcescens
  MIC: 0.25 µg/mL (≈ 0.486 µM)
Escherichia coli [17]
  MIC: 0.06 µg/mL (≈ 0.117 µM)
Escherichia coli [18]
  MIC: 0.06 µg/mL (≈ 0.117 µM)
Enterococcus faecium
  MIC: 32 µg/mL (≈ 62.2 µM)
Streptococcus pneumoniae
  MIC: 0.06 µg/mL (≈ 0.117 µM)
Enterobacter cloacae [20]
  MIC: 0.5 µg/mL (≈ 0.972 µM)

## CO/N=C(\C(=O)N[C@@H]1C(=O)N2C(C(=O)[O-])=C(C[n+]3ccc4c(c3)ncn4C)CS[C@H]12)c1csc(N)n1
Klebsiella pneumoniae [1]
  MIC: 0.015 µg/mL (≈ 0.0284 µM)
Staphylococcus aureus [2]
  MIC: 16 µg/mL (≈ 30.3 µM)
Streptococcus pyogenes
  MIC: 0.015 µg/mL (≈ 0.0284 µM)
Pseudomonas aeruginosa [4]
  MIC: 4 µg/mL (≈ 7.57 µM)
Staphylococcus aureus [5]
  MIC: 2 µg/mL (≈ 3.78 µM)
Klebsiella pneumoniae [8]
  MIC: 8 µg/mL (≈ 15.1 µM)
Enterobacter cloacae [10]
  MIC: 8 µg/mL (≈ 15.1 µM)
Pseudomonas aeruginosa [12]
  MIC: 1 µg/mL (≈ 1.89 µM)
Cavia porcellus
  RAP: 1
Escherichia coli [17]
  MIC: 0.015 µg/mL (≈ 0.0284 µM)
Escherichia coli [18]
  MIC: 0.015 µg/mL (≈ 0.0284 µM)
Enterococcus faecium
  MIC: 128 µg/mL (≈ 242 µM)
Streptococcus pneumoniae
  MIC: 0.008 µg/mL (≈ 0.0151 µM)

## CO/N=C(\C(=O)N[C@@H]1C(=O)N2C(C(=O)[O-])=C(C[n+]3cc(C)cc(C)c3)CS[C@H]12)c1csc(N)n1
Klebsiella pneumoniae [1]
  MIC: 0.03 µg/mL (≈ 0.0597 µM)
Staphylococcus aureus [2]
  MIC: 2 µg/mL (≈ 3.98 µM)
Streptococcus pyogenes
  MIC: < 0.008 µg/mL
Pseudomonas aeruginosa [4]
  MIC: 8 µg/mL (≈ 15.9 µM)
Staphylococcus aureus [5]
  MIC: 1 µg/mL (≈ 1.99 µM)
Enterobacter cloacae [7]
  Hydrolysis rate: 0.1
Klebsiella pneumoniae [8]
  MIC: 8 µg/mL (≈ 15.9 µM)
Enterobacter cloacae [10]
  MIC: 8 µg/mL (≈ 15.9 µM)
Pseudomonas aeruginosa [12]
  MIC: 4 µg/mL (≈ 7.96 µM)
Pseudomonas aeruginosa [13]
  Hydrolysis rate: 0.1
Klebsiella pneumoniae [14]
  Hydrolysis rate: 1.5
Staphylococcus aureus [15]
  Hydrolysis rate: 6.1
Serratia marcescens
  MIC: 0.125 µg/mL (≈ 0.249 µM)
Escherichia coli [17]
  MIC: 0.06 µg/mL (≈ 0.119 µM)
Escherichia coli [18]
  MIC: 0.06 µg/mL (≈ 0.119 µM)
Enterococcus faecium
  MIC: > 128 µg/mL
Streptococcus pneumoniae
  MIC: 0.03 µg/mL (≈ 0.0597 µM)
Enterobacter cloacae [20]
  MIC: 0.125 µg/mL (≈ 0.249 µM)
Escherichia coli [21]
  Hydrolysis rate: 0.5

## CO/N=C(\C(=O)N[C@@H]1C(=O)N2C(C(=O)[O-])=C(C[n+]3cccc4c(N)cccc43)CS[C@H]12)c1csc(N)n1
Klebsiella pneumoniae [1]
  MIC: 0.015 µg/mL (≈ 0.0278 µM)
Staphylococcus aureus [2]
  MIC: 2 µg/mL (≈ 3.71 µM)
Escherichia coli [3]
  MIC: 0.03 µg/mL (≈ 0.0556 µM)
Streptococcus pyogenes
  MIC: < 0.008 µg/mL
Pseudomonas aeruginosa [4]
  MIC: 2 µg/mL (≈ 3.71 µM)
Staphylococcus aureus [5]
  MIC: 1 µg/mL (≈ 1.85 µM)
Pseudomonas aeruginosa [6]
  ED50: 6 mg/kg
Enterobacter cloacae [7]
  Hydrolysis rate: 1.1
Klebsiella pneumoniae [8]
  MIC: 2 µg/mL (≈ 3.71 µM)
Staphylococcus aureus [9]
  ED50: 0.2 mg/kg
Enterobacter cloacae [10]
  MIC: 8 µg/mL (≈ 14.8 µM)
Staphylococcus aureus [11]
  MIC: 0.5 µg/mL (≈ 0.927 µM)
Pseudomonas aeruginosa [12]
  MIC: 2 µg/mL (≈ 3.71 µM)
Pseudomonas aeruginosa [13]
  Hydrolysis rate: 0.6
Klebsiella pneumoniae [14]
  Hydrolysis rate: 6.8
Staphylococcus aureus [15]
  Hydrolysis rate: 0.2
Serratia marcescens
  MIC: 0.06 µg/mL (≈ 0.111 µM)
Escherichia coli [16]
  ED50: < 0.03 mg/kg
Escherichia coli [17]
  MIC: 0.015 µg/mL (≈ 0.0278 µM)
Escherichia coli [18]
  MIC: 0.015 µg/mL (≈ 0.0278 µM)
Pseudomonas aeruginosa [19]
  MIC: 2 µg/mL (≈ 3.71 µM)
Enterococcus faecium
  MIC: 128 µg/mL (≈ 237 µM)
Streptococcus pneumoniae
  MIC: 0.015 µg/mL (≈ 0.0278 µM)
Enterobacter cloacae [20]
  MIC: 0.06 µg/mL (≈ 0.111 µM)
Escherichia coli [21]
  Hydrolysis rate: 0.7
